Reference: ChEMBL document CHEMBL1127539, “Aminodiol HIV protease inhibitors. 1. Design, synthesis, and preliminary SAR” (J Med Chem, 1994)
pEC50, pIC50: −log10 of the molar value.

Legend:
[1] = biological target: Human immunodeficiency virus type 1 protease (Human immunodeficiency virus 1, UniProt Q72874); test: In vitro inhibition of HIV-1 protease.
Procedure, shortened: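 HPLC-monitored cleavage of peptide H2N-Val-Ser-Gln-Asn-(β-naphthylalanine)-Pro-Ile-Val-OH (0.45 mM final) by purified recombinant HIV-1 protease (1-10 nM final; E. coli maltose-binding-protein fusion, cleaved off, 99% pure). Buffer 50 mM sodium acetate, 1 mg/mL BSA, pH 5.5; DMSO stock. 30 min at 37 °C, quenched with phosphoric acid. Screened at 0.1, 1, 10 μM, then IC50 from five concentrations.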

[2] = test system: Human immunodeficiency virus 1; test: Inhibition of viral replication by XTT endpoint; type: functional; details: read-out: ED50 (the source's name)
Procedure, shortened: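 CEM-SS cells (5000/well) in RPMI with 10% fetal calf serum infected with HIV-1 RF at multiplicity 0.04; compound from DMSO stock, final DMSO at most 0.125%. After 6 days at 37 °C, XTT/PMS added for 4 h; formazan read at 450 nm against 650 nm reference. ED50 = concentration restoring formazan in infected cells to 50% of control cells; mean of two determinations.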

[3] = The biological half life (t1/2) was measured on rats after intravenous administration; type: ADME, organism-based; details: rat, in vivo
Procedure, shortened: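 Male Sprague-Dawley rats (200–350 g), jugular-cannulated, fasted overnight, given an ethanol solution infused iv over 5 min: [3H] compound at 1.3 μmol/kg (n = 3) or unlabeled at 9 μmol/kg (n = 2). Plasma measured by radio-TLC or LC/MS/MS. Half-life by model-independent analysis; mean ± SEM, n = 5.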

Cathepsin D = Cathepsin D (Homo sapiens, UniProt P07339); test: The inhibitory concentration value was measured on Human cathepsin D at 31000 nM
Procedure, shortened: (§1)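 Spectrophotometric assay at 37 °C in 0.1 M formate, pH 3, with chromogenic peptide H-Pro-Thr-Glu-Phe-p-nitro-Phe-Arg-Leu-OH at 0.32 mM final. Reaction started with enzyme: 0.36 units of human liver cathepsin D or 0.03 units of porcine stomach pepsin. Absorbance at 310 nm followed for 20 min; buffer-only controls; highest concentration tested 31000 nM.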

[4] = The oral bioavailability was measured on rats after oral administration; type: ADME, organism-based; details: rat, in vivo, read-out: Bioavailabiility
Procedure, shortened: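 Male Sprague-Dawley rats (200-350 g), jugular cannula placed the day before, fasted overnight, water ad libitum. [3H]-labelled compound 1.3 μmol/kg iv and po (n = 3 per route, TLRC plasma assay), or unlabelled 9 μmol/kg iv and 22 μmol/kg oral (n = 2 per route, LC/MS/MS). Dosing was iv in ethanol over 5 min and oral by gavage as 0.2% CMC suspension or ethanol solution.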

Renin = biological target: T1, Renin (Homo sapiens, UniProt P00797); test: The inhibitory concentration value was measured on Human renin at 100000 nM
T1 sequence (P00797 whole entry): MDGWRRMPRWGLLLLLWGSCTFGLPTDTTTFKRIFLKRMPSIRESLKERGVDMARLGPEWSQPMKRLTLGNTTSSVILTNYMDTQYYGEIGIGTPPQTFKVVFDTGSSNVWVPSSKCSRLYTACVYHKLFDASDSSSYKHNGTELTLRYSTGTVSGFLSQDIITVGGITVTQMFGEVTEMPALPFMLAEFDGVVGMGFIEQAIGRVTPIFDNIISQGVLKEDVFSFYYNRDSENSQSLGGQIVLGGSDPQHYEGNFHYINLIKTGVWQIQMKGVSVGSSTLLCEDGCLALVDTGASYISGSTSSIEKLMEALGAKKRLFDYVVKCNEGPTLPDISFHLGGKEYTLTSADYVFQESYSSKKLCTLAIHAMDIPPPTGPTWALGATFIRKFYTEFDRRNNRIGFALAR

Pepsin A = Pepsin A (Sus scrofa, UniProt P00791); test: The inhibitory concentration value was measured on porcine pepsin at 31000 nM; procedure, shortened: as §1
[5] = test system: Human immunodeficiency virus 2; test: The concentration was measured on HIV-2CBL-20 virus; type: functional; details: read-out: ED50 (the source's name)
Procedure, shortened: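 HIV-2 CBL-20 infection of CEM-SS cells (5000/well) at multiplicity 0.04, in RPMI with 10% fetal calf serum; final DMSO at most 0.125%. Incubated 6 days at 37 °C, 5% CO2, then 4 h with XTT/PMS; absorbance at 450 nm (650 nm reference). ED50 from formazan relative to uninfected controls; n = 7.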

[6] = The maximum plasma concentration was measured on rats after oral administration; type: ADME, organism-based; parameters: route oral; details: rat
Procedure, shortened: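 Fasted male Sprague-Dawley rats dosed by gavage as a suspension in 0.2% carboxymethyl cellulose or an ethanol solution: [3H] compound at 1.3 μmol/kg (n = 3) or unlabeled at 22 μmol/kg (n = 2). Plasma quantified by thin-layer radiochromatography (LLOQ 1 nM) or LC/MS/MS (LLOQ 10 nM). Cmax given as mean ± SEM, n = 5.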

[7] = test system: Human immunodeficiency virus 1; test: The concentration was measured on HIV-1 IIIB virus; type: functional; details: read-out: ED50 (the source's name)
Procedure, shortened: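 Human PBMCs, PHA-stimulated, infected with HIV-1 IIIB at m.o.i. 0.001–0.02 and kept with graded compound. Half the medium was replaced with fresh compound-containing medium on day 3. p24 in supernatant measured by ELISA at day 7; ED50 = dose giving 50% p24 reduction relative to control wells; n = 2.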

Cathepsin D, sequence (P07339 65-162 limits assumed): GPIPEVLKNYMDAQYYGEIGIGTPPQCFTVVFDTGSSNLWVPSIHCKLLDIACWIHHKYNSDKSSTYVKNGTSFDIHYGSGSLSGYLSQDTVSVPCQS
Cathepsin D, sequence (P07339 169-412 limits assumed): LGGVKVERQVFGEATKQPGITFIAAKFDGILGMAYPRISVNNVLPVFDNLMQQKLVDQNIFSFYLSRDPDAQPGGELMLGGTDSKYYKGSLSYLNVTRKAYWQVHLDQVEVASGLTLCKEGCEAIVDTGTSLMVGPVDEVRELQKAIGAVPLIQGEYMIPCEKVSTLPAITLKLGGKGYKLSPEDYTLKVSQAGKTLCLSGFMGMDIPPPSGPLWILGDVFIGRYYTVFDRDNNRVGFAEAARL
Pepsin A, sequence (P00791 whole entry): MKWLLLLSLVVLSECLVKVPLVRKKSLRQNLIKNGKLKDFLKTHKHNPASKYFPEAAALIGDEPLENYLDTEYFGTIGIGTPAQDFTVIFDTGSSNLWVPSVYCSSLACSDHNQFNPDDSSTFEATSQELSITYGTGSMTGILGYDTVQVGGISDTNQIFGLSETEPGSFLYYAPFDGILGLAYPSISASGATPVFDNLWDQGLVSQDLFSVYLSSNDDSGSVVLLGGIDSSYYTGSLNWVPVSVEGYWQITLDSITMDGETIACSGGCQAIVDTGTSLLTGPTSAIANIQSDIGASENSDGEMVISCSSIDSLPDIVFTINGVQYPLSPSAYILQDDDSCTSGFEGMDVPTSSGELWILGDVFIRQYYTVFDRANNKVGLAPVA

| SMILES | pIC50 [1] | pEC50 [2] | also measured |
| --- | --- | --- | --- |
| CC(C)(C)OC(=O)N[C@H](CCNC[C@@H](O)[C@H](Cc1ccccc1)NC(=O)OC(C)(C)C)Cc1ccccc1 | 5.54 |  |  |
| CO[C@H](CNC[C@@H](O)[C@H](Cc1ccccc1)NC(=O)OC(C)(C)C)[C@H](Cc1ccccc1)NC(=O)OC(C)(C)C | < 5.00 |  |  |
| CC(C)(C)OC(=O)N[C@@H](Cc1ccccc1)[C@H](O)CNC[C@H](O)[C@H](Cc1ccccc1)NC(=O)OC(C)(C)C | 5.35 |  |  |
| CC(C)(C)CC(=O)N[C@@H](Cc1ccccc1)[C@H](O)CNC[C@@H](O)[C@H](Cc1ccccc1)NC(=O)OC(C)(C)C | 5.40 | 5.92 |  |
| CN(C(=O)OC(C)(C)C)[C@@H](Cc1ccccc1)[C@H](O)CNC[C@@H](O)[C@H](Cc1ccccc1)NC(=O)OC(C)(C)C | 5.07 | < 5.52 |  |
| CC(C)(C)NC(=O)N[C@@H](Cc1ccccc1)[C@H](O)CNC[C@@H](O)[C@H](Cc1ccccc1)NC(=O)OC(C)(C)C | 6.40 | 6.80 |  |
| CC(C)(C)OC(=O)N[C@@H](Cc1ccccc1)[C@H](O)CNC[C@@H](O)[C@H](Cc1ccccc1)NC(=O)OC(C)(C)C | 6.90 | 7.10 | half-life [3]: 4.2 h; pIC50 (Cathepsin D): < 4.51; bioavailability [4]: 40%; pIC50 (Renin): < 4.00; pIC50 (Pepsin A): < 4.51; pEC50 [5]: 6.77; Cmax [6]: 240 nM; pEC50 [7]: 7.60 |
| O=C(N[C@@H](Cc1ccccc1)[C@H](O)CNC[C@@H](O)[C@H](Cc1ccccc1)NC(=O)OCc1ccccc1)OCc1ccccc1 | 5.47 | < 5.30 |  |
| CC(C)OC(=O)N[C@@H](Cc1ccccc1)[C@H](O)CNC[C@@H](O)[C@H](Cc1ccccc1)NC(=O)OC(C)C | 6.05 | 6.00 |  |
| CC(C)(C)OC(=O)NC(CC1CCCCC1)[C@H](O)CNC[C@@H](O)C(CC1CCCCC1)NC(=O)OC(C)(C)C (stereo not given in full) | 6.10 | 6.18 |  |
| CC(C)(C)OC(=O)N[C@@H](Cc1ccccc1)[C@H](O)COC[C@@H](O)[C@H](Cc1ccccc1)NC(=O)OC(C)(C)C | < 5.00 |  |  |
| CC(C)(C)OC(=O)NC(Cc1ccc(O)cc1)[C@H](O)CNC[C@@H](O)[C@H](Cc1ccccc1)NC(=O)OC(C)(C)C (stereo not given in full) | 7.00 | 7.22 |  |
| CC(C)(C)OC(=O)NC(CCc1ccccc1)[C@H](O)CNC[C@@H](O)[C@H](Cc1ccccc1)NC(=O)OC(C)(C)C (stereo not given in full) | 6.30 | 6.16 |  |
| CC(C)(C)COC(=O)N[C@@H](Cc1ccccc1)[C@H](O)CNC[C@@H](O)[C@H](Cc1ccccc1)NC(=O)OCC(C)(C)C | 5.22 |  |  |
| CN(CC(O)[C@H](Cc1ccccc1)NC(=O)OC(C)(C)C)C[C@@H](O)[C@H](Cc1ccccc1)NC(=O)OC(C)(C)C (stereo not given in full) | < 5.00 |  |  |
| CC(C)(C)OC(=O)N[C@@H](Cc1ccccc1)[C@@H](O)CNCC(O)[C@@H](Cc1ccccc1)NC(=O)OC(C)(C)C (stereo not given in full) | < 5.00 |  |  |
| CC(C)(C)OC(=O)N[C@@H](Cc1ccccc1)[C@@H](O)CNC[C@H](O)[C@H](Cc1ccccc1)NC(=O)OC(C)(C)C | < 5.00 |  |  |
| CC(C)(C)OC(=O)N[C@@H](Cc1ccccc1)[C@H](O)CNC[C@@H](O)[C@H](Cc1ccccc1)NC(=O)SC(C)(C)C | 6.15 | 6.10 |  |
| CC(C)(C)OC(=O)N[C@@H](Cc1ccccc1)[C@H](O)CNC[C@H](O)[C@@H](Cc1ccccc1)NC(=O)OC(C)(C)C | < 5.00 |  |  |
| CC(C)(C)OC(=O)N[C@@H](Cc1ccccc1)[C@H](O)CNC[C@@H](O)[C@@H](Cc1ccccc1)NC(=O)OC(C)(C)C | 5.00 |  |  |
| CCC(C)C(NC(=O)OC(C)(C)C)[C@H](O)CNC[C@@H](O)C(NC(=O)OC(C)(C)C)[C@@H](C)CC (single isomer, unassigned) | 5.35 | 5.28 |  |
